These results are taken from ChEMBL document CHEMBL1126297, “Synthesis and evaluation of analogues of (Z)-1-(4-methoxyphenyl)-2-(3,4,5-trimethoxyphenyl)ethene as potential cytotoxic and antimitotic agents” (J Med Chem, 1992).

Type in all cases: functional
One assay concerns MCF7. The assay can be described thus: Cytotoxicity against human MCF-7 breast cancer cell line. To be noted: read-out: ED50 (the source's name). Put shortly: (§1)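 MTT colorimetric assay run in the Purdue Cell Culture Laboratory. Poorly water-soluble compounds were serially diluted in DMSO and added as 0.5 μL aliquots per well. Cells were incubated with compound for 6 days before MTT was added. […] The reported ED50 is the mean of two determinations.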

Assay [1] deals with MLM. The assay can be described thus: Compound was evaluated for cytotoxicity against human MLM melanoma cell line. The settings on record: read-out: ED50. Put shortly: as §1
Another assay has as its system SK-MEL-5. The assay can be described thus: Compound was evaluated for cytotoxicity against human SKMEL-5 melanoma cell line. The settings on record: read-out: ED50 (the source's name). Put shortly: as §1
A further assay deals with A549. The assay can be described thus: Compound was evaluated for cytotoxicity against human A-549 non-small cell lung cancer cell line. The settings on record: read-out: ED50 (the source's name). Put shortly:
as §1

Another assay deals with HT-29. The assay can be described thus: Cytotoxicity against human HT-29 colon cell line. The settings on record: read-out: ED50 (the source's name). In short, it runs like this: as §1
For a further assay, the species on record is Bos taurus. The assay can be described thus: Inhibition of tubulin polymerization. In short, it runs like this:
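Bovine brain tubulin, purified to electrophoretic homogeneity, was preincubated at 37 °C with a range of compound concentrations and then chilled on ice. GTP was added and polymerization followed at 37 °C by turbidity at 350 nm. Extent was read at 20 min against two controls per experiment, and IC50 was determined graphically. Actives were run in ≥3 independent assays, inactives (IC50 > 40 μM) in ≥2.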

Assay [2] concerns MLM. The assay can be described thus: Cytotoxicity against human MLM melanoma cell line. To be noted: read-out: ED50 (the source's name). In short, it runs like this: as §1

In general, IC50 refers to the concentration that inhibits the measured activity by half. Low values mean higher potency, high ones lower potency.

Regarding `COc1cccc2c1C(=O)c1c(O)c3c(c(O)c1C2=O)C[C@@](O)(C(=O)CO)C[C@@H]3O[C@H]1C[C@H](N)[C@H](O)[C@H](C)O1` [DOXORUBICIN], the EC50 was determined as 31 nM in the assay with MCF7; 130 nM with MLM [1]; 32 nM in the assay with SK-MEL-5; 29 nM in the assay with A549; 55 nM in the assay on HT-29.

On to `COc1ccc(C(=O)c2cc(OC)c(OC)c(OC)c2)cc1`, for which the EC50 amounted to 1500 nM in the assay on MCF7; 1200 nM in the assay with SK-MEL-5; 1100 nM in the assay with A549; 1300 nM in the assay with MLM [2]; 1300 nM in the assay on HT-29. For the same compound, in the assay listed under Bos taurus, the IC50 is 7400 nM.

With `COC(=O)C(Cc1cc(OC)c(OC)c(OC)c1)c1ccc(OC)cc1` (centres undefined), the EC50 in the assay on MCF7, in the assay with SK-MEL-5, in the assay with A549, with MLM [2] and in the assay with HT-29 was more than 25000 nM each time. In addition, the concentration for half-maximal inhibition (IC50) in the assay filed under Bos taurus was more than 40000 nM.

As to `COc1ccc(CC(C#N)c2cc(OC)c(OC)c(OC)c2)cc1` (centres undefined), the EC50 in the assay on MCF7 was 1400 nM; with SK-MEL-5, 4100 nM; with A549, 9600 nM; with MLM [2], 1600 nM; in the assay on HT-29 it was 7500 nM. The same compound yielded an IC50 in the assay filed under Bos taurus of 11000 nM.

Turning to `COc1cc(/C=C/c2ccc(SC)cc2)cc(OC)c1OC`, the EC50 in the assay on MCF7 turned out to be 59 nM; in the assay on SK-MEL-5, 280 nM; in the assay with A549, 470 nM; in the assay on MLM [2] it was 7300 nM; in the assay with HT-29, 83 nM. Besides, the concentration for half-maximal inhibition (IC50) in the assay filed under Bos taurus was more than 40000 nM.
